Test results published in ChEMBL document CHEMBL4052702 (Bioorg Med Chem Lett, 2017).

Columns and labels:
Histone deacetylase 1 [1] = molecular target: T1, Histone deacetylase 1 (Homo sapiens, UniProt Q13547); experiment: Inhibition of HDAC1 (unknown origin) assessed as remaining enzyme activity at 4 x 10^-6 M by ELISA-based assay
Homo sapiens [2] = species: Homo sapiens; experiment: Inhibition of HDAC in human HeLa-S3 cells lysates assessed as remaining enzyme activity at 2 x 10^-5 M pre-incubated for 15 mins before HDAC-Glo I/II substrate addition and measured after 30 mins post substrate addition; type: cell-free
Homo sapiens [3] = species: Homo sapiens; experiment: Inhibition of HDAC in human HeLa-S3 cells lysates assessed as remaining enzyme activity at 1 x 10^-5 M pre-incubated for 15 mins before HDAC-Glo I/II substrate addition and measured after 30 mins post substrate addition; type: cell-free
Homo sapiens [4] = species: Homo sapiens; experiment: Inhibition of HDAC in human HeLa-S3 cells lysates assessed as remaining enzyme activity at 5 x 10^-6 M pre-incubated for 15 mins before HDAC-Glo I/II substrate addition and measured after 30 mins post substrate addition; type: cell-free
Homo sapiens [5] = species: Homo sapiens; experiment: Inhibition of HDAC in human HeLa-S3 cells lysates assessed as remaining enzyme activity at 2.5 x 10^-6 M pre-incubated for 15 mins before HDAC-Glo I/II substrate addition and measured after 30 mins post substrate addition; type: cell-free
Homo sapiens [6] = species: Homo sapiens; experiment: Inhibition of HDAC in human HeLa-S3 cells lysates assessed as remaining enzyme activity at 1.25 x 10^-6 M pre-incubated for 15 mins before HDAC-Glo I/II substrate addition and measured after 30 mins post substrate addition; type: cell-free
Histone deacetylase 1 [7] = molecular target: T1, Histone deacetylase 1; experiment: Inhibition of HDAC1 (unknown origin) assessed as remaining enzyme activity at 1.25 uM by ELISA-based assay
How it was run: (§1)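 Isoform screen by ELISA-based HDAC activity assay against HDAC1, HDAC2, HDAC3 and HDAC6. Each analog was tested at one final concentration: 0.025, 0.125, 0.25 or 1.25 µM. Read-out is percent deacetylase activity remaining, given as the mean with standard error of at least two independent trials.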

Histone deacetylase 2 [8] = molecular target: T2, Histone deacetylase 2 (Homo sapiens, UniProt Q92769); experiment: Inhibition of HDAC2 (unknown origin) assessed as remaining enzyme activity at 1.25 uM by ELISA-based assay; how it was run: as §1
Histone deacetylase 3 [9] = molecular target: T3, Histone deacetylase 3 (Homo sapiens, UniProt O15379); experiment: Inhibition of HDAC3 (unknown origin) assessed as remaining enzyme activity at 1.25 uM by ELISA-based assay; how it was run: as §1
[10] = molecular target: T4, Protein deacetylase HDAC6 (Homo sapiens) (UniProt Q9UBN7); experiment: Inhibition of HDAC6 (unknown origin) assessed as remaining enzyme activity at 1.25 uM by ELISA-based assay
T4 sequence (whole entry): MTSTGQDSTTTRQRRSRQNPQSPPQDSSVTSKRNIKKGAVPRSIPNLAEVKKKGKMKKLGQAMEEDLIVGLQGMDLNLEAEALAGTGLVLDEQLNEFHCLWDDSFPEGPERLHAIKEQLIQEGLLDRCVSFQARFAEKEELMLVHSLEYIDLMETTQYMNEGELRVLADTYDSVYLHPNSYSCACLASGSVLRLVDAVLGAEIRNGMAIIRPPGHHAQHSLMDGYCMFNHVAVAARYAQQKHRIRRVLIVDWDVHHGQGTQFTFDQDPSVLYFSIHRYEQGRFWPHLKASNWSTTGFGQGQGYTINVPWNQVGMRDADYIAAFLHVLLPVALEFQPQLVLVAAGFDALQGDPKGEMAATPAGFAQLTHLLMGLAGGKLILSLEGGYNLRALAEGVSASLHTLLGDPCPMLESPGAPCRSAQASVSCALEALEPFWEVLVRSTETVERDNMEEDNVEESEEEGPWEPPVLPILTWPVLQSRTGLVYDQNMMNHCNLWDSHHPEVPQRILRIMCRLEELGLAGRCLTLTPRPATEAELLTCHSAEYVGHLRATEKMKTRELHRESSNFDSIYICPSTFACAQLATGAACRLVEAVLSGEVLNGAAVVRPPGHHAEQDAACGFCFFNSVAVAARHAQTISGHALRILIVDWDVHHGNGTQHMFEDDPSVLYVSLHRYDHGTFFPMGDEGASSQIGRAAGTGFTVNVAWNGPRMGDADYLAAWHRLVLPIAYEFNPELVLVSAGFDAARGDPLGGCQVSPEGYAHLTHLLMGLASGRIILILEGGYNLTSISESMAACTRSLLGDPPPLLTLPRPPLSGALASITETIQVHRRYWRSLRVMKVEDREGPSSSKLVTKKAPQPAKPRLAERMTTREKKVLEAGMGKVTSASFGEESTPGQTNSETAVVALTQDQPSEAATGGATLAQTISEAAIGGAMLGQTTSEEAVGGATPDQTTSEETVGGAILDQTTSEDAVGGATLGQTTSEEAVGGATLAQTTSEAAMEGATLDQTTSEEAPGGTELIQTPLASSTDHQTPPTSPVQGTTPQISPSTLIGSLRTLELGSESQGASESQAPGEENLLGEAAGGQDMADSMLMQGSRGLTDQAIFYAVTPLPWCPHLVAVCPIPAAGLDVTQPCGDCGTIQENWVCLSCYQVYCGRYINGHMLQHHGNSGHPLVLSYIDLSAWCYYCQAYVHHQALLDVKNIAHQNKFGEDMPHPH
How it was run: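 Single-concentration isoform screen using an ELISA-based HDAC activity assay, run in parallel against HDAC1, HDAC2, HDAC3 and HDAC6. Read-out is percent deacetylase activity remaining, given as the mean of at least two independent trials with standard error.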

[11] = molecular target: T4, Protein deacetylase HDAC6 (Homo sapiens); experiment: Inhibition of HDAC6 (unknown origin) assessed as remaining enzyme activity at 8 x 10^-7 M by ELISA-based assay
Histone deacetylase 2 [12] = molecular target: T2, Histone deacetylase 2; experiment: Inhibition of HDAC2 (unknown origin) assessed as remaining enzyme activity at 1.6 x 10^-5 M by ELISA-based assay
Histone deacetylase 2 [13] = molecular target: T2, Histone deacetylase 2; experiment: Inhibition of HDAC2 (unknown origin) assessed as remaining enzyme activity at 8 x 10^-6 M by ELISA-based assay
Histone deacetylase 3 [14] = molecular target: T3, Histone deacetylase 3; experiment: Inhibition of HDAC3 (unknown origin) assessed as remaining enzyme activity at 1.6 x 10^-5 M by ELISA-based assay
Histone deacetylase 3 [15] = molecular target: T3, Histone deacetylase 3; experiment: Inhibition of HDAC3 (unknown origin) assessed as remaining enzyme activity at 8 x 10^-6 M by ELISA-based assay
Histone deacetylase 1 [16] = molecular target: T1, Histone deacetylase 1; experiment: Inhibition of HDAC1 (unknown origin) assessed as remaining enzyme activity at 8 x 10^-6 M by ELISA-based assay
Homo sapiens [17] = species: Homo sapiens; experiment: Inhibition of HDAC in human HeLa-S3 cells lysates assessed as remaining enzyme activity at 6 x 10^-6 M pre-incubated for 15 mins before HDAC-Glo I/II substrate addition and measured after 30 mins post substrate addition; type: cell-free
Homo sapiens [18] = species: Homo sapiens; experiment: Inhibition of HDAC in human HeLa-S3 cells lysates assessed as remaining enzyme activity at 7.5 x 10^-7 M pre-incubated for 15 mins before HDAC-Glo I/II substrate addition and measured after 30 mins post substrate addition; type: cell-free

T2 sequence (Q92769 whole entry): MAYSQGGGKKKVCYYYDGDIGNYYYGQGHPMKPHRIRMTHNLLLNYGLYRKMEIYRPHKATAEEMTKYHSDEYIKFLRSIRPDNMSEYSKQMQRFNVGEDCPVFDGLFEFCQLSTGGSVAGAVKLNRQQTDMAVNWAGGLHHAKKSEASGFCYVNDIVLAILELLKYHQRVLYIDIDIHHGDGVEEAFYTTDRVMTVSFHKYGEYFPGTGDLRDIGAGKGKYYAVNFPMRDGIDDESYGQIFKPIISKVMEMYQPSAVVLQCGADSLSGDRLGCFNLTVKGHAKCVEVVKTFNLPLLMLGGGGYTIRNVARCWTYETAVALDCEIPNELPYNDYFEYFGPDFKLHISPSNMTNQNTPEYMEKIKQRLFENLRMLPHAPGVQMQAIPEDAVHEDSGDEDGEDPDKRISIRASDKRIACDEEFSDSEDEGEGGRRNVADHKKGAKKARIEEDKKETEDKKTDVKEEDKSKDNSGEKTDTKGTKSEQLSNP
T1 sequence (Q13547 whole entry): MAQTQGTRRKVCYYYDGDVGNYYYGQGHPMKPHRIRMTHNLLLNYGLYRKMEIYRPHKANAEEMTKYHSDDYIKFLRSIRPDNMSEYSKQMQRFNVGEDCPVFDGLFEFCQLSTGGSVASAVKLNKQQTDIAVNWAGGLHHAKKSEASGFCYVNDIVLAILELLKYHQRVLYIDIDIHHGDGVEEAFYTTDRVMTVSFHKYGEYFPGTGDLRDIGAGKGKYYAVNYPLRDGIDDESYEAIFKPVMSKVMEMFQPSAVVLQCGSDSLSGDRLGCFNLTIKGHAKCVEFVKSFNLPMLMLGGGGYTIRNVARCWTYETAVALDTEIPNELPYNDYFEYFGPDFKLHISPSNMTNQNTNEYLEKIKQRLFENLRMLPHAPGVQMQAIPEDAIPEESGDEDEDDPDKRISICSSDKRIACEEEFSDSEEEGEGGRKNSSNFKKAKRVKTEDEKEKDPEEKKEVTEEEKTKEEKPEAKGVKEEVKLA
T3 sequence (O15379 whole entry): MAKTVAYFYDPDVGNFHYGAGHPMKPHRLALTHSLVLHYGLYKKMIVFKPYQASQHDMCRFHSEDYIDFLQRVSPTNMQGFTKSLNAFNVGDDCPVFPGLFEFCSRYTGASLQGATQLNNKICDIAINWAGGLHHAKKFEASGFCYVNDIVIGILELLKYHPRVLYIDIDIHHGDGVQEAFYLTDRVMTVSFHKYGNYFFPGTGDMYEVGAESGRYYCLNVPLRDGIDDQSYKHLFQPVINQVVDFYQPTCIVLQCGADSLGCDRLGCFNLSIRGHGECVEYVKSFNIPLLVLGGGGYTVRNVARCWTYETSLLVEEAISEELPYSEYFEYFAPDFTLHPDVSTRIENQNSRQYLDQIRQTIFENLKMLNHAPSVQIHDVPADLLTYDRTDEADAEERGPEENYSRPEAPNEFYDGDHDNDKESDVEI

| Activity (Histone deacetylase 1 [1]) | Activity (Histone deacetylase 1 [7]) | Activity (Histone deacetylase 2 [8]) | Activity (Histone deacetylase 3 [9]) | Activity [10] | Activity [11] | Activity (Histone deacetylase 2 [12]) | Activity (Histone deacetylase 2 [13]) | Activity (Histone deacetylase 3 [14]) | Activity (Histone deacetylase 3 [15]) | Activity (Histone deacetylase 1 [16]) | Structure (SMILES) | Activity (Homo sapiens [2]) | Activity (Homo sapiens [3]) | Activity (Homo sapiens [4]) | Activity (Homo sapiens [5]) | Activity (Homo sapiens [6]) | Activity (Homo sapiens [17]) | Activity (Homo sapiens [18]) |
| --- | --- | --- | --- | --- | --- | --- | --- | --- | --- | --- | --- | --- | --- | --- | --- | --- | --- | --- |
| 37% | 64% | 72% | 71% | 28% | 34% | 14% | 21% | 12% | 27% | 22% | CCCCCCC(CCCC(=O)NO)CCC(=O)Nc1ccccc1 (stereo unspecified) | 15% | 35% | 58% | 83% | 92% |  |  |
| 18% |  |  |  |  | 28% |  |  |  |  |  | CCCCC(CCCC(=O)NO)CCC(=O)Nc1ccccc1 (stereo unspecified) |  |  |  |  |  | 42% | 101% |
| 45% | 69% | 74% | 74% | 17% | 26% | 19% | 30% | 23% | 43% | 27% | O=C(CCCC(CCC(=O)Nc1ccccc1)Cc1ccccc1)NO (stereo unspecified) | 17% | 33% | 56% | 78% | 93% |  |  |
